Laboratory results taken from ChEMBL document CHEMBL3992512, “The Discovery and Hit-to-Lead Optimization of Tricyclic Sulfonamides as Potent and Efficacious Potentiators of Glycine Receptors” (J Med Chem, 2017).
Calls of active or inactive are those of the source.

Legend:
[1] = biological target: T1, Glycine receptor subunit alpha-3 (Homo sapiens, UniProt O75311); assay: Positive allosteric modulation of human glycine alpha3 receptor expressed in HEK293T cells assessed as potentiation of glycine-induced increase in chloride ion flux after 4 mins by membrane potential blue dye based FLIPR assay; assay type: cell-based, HEK-293T
T1 sequence (O75311 whole entry): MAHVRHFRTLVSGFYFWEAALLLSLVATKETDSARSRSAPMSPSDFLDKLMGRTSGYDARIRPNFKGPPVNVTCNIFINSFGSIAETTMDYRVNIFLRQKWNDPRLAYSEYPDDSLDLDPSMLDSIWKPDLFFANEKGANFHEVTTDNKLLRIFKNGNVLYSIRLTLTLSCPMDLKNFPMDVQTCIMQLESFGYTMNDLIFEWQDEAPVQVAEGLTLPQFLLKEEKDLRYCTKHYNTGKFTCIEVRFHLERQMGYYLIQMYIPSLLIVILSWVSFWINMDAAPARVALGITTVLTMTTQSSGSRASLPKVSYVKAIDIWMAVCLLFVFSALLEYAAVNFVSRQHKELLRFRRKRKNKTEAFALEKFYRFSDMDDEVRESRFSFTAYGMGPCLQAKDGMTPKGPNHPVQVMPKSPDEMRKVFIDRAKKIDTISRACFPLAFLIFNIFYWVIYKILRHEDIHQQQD

[2] = Ratio of unbound Cmax in mouse brain to EC50 for glycine alpha3 receptor in mouse model of spared nerve injury-induced tactile allodynia at 20 mg/kg, po
[3] = biological target: T1, Glycine receptor subunit alpha-3; assay: Binding affinity to human glycine alpha3 receptor expressed in HEK293T cells by SPR assay; parameters: species or system HEK-293T
[4] = biological target: Glycine receptor alpha-3/beta (Homo sapiens) (UniProt O75311+P48167); assay: Positive allosteric modulation of human glycine alpha3beta receptor expressed in HEK293T cells assessed as compound concentration required to induce up to 3-fold leftward shift in glycine-induced increase in chloride ion flux after 4 mins by Schild plot analysis; assay type: cell-based
Outline: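 HEK293T cells stably expressing human GlyRα3β, ~12000 cells/well, plated overnight and loaded with membrane potential blue dye. Glycine 1:2 dilution series premixed with compound at varying concentrations in HEPES/NaCl/mannitol buffer, pH 7.4. FLIPR fluorescence read 4 min and processed as AUC over baseline. mEC₃ is the lowest tested concentration giving a ≥3-fold leftward shift of glycine EC₅₀.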

Mus musculus [5] = assay: Antiallodynic activity in mouse model of spared nerve injury-induced tactile allodynia assessed as tactile threshold at 20 mg/kg, po measured 60 mins post dose by Von Frey filament assay (reference value: 0.82 +/- 0.19 g); assay type: functional
[6] = Passive apparent permeability in MDCK cells; assay type: ADME, cell-based, Canis lupus familiaris; conditions: dog
Outline: (§1)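 Bidirectional transport at 5 μM, in triplicate, across MDCK cells carrying control vector, human MDR1 or human ABCG2 (BCRP). Passive Papp is the mean of both directions in vector-control cells. Efflux ratios come from the MDR1 and BCRP lines.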

human MDR1 = assay: Efflux ratio of passive apparent permeability in MDCK cells harboring human MDR1; assay type: ADME, cell-based, Canis lupus familiaris; conditions: dog; outline: as §1
[7] = Intrinsic clearance in mouse liver microsomes up to 40 mins in presence of NADPH; assay type: ADME, microsome; conditions: read-out: CLH
[8] = Intrinsic clearance in human liver microsomes; assay type: ADME, microsome; conditions: read-out: CLH
Mus musculus [9] = organism: Mus musculus; assay: Ex vivo positive allosteric modulation of glycine receptor in C57BL/6 mouse spinal cord assessed as potentiation of glycine-induced post synaptic current amplitude at 0.5 uM at holding potential of -60 mV after 10 mins in presence of sodium channel inhibitor TTX/AMPA/kainate receptor antagonist CNQX/GABAa receptor antagonist bicuculline/NMDA receptor antagonist APV by electrophysiology method relative to glycine alone
Outline: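 Adult mouse spinal cord slices; dorsal horn neurons in laminae I–II were identified histologically and confirmed glycinergic by focal glycine (20 μM) with strychnine (10 μM) reversal. Postsynaptic current amplitude was recorded with glycine 20 μM alone, then with glycine plus compound at 0.5 μM, then with strychnine added. The readout is the mean ratio of PSC amplitude (compound + glycine / glycine alone), n = 5.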

human BCRP = assay: Efflux ratio of passive apparent permeability in MDCK cells harboring human BCRP; assay type: ADME, cell-based, Canis lupus familiaris; conditions: dog; outline: as §1
[10] = Oral bioavailability in mouse at 10 mg/kg; assay type: ADME, organism-based; conditions: in vivo
[11] = Ratio of unbound Cmax in mouse brain to EC50 for glycine alpha3 receptor in mouse model of spared nerve injury-induced tactile allodynia at 10 mg/kg, po
Outline: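 Mice dosed orally; unbound brain Cmax is total brain concentration × brain fraction unbound, sampled at multiple time points. It is divided by EC₅₀ for potentiation of mouse GlyRα3.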

| SMILES | EC50 [1] [µM] | Ratio [2] | Kd [3] [µM] | MEC [4] [µM] | Activity (Mus musculus [5]) | Papp [6] [nm/s] | efflux ratio (human MDR1) | microsomal CLint [7] [µL/min/mg] | microsomal CLint [8] [µL/min/mg] | fold change (FC) (Mus musculus [9]) | efflux ratio (human BCRP) | bioavailability [10] [%] | Ratio [11] |
| --- | --- | --- | --- | --- | --- | --- | --- | --- | --- | --- | --- | --- | --- |
| CN1C(=O)[C@H]2CN(S(=O)(=O)c3ccc4occc4c3)C[C@H]2c2cnccc21 | 20 to 25 | 1.9 | > 20 | > 25 | inactive |  |  |  |  |  |  |  |  |
| C[C@H]1[C@H]2C(=O)N(C)c3ccncc3[C@H]2CN1S(=O)(=O)c1ccc2c(c1)OCO2 | 0.05 |  | 0.011 | 0.025 |  | 431 | 1.6 | 254 | 83 |  |  |  |  |
| CN1C(=O)[C@@H]2CN(S(=O)(=O)c3ccc4occc4c3)C[C@@H]2c2cnccc21 | 0.45 |  | 0.19 | 0.2 | 1.53 g | 690 | 1.5 | 188 |  | 4.4 | 1.1 | 100 | 1.2 |
